# Assay results: ChEMBL document CHEMBL3616433, “Synthesis and anti-cancer potential of the positional isomers of NOSH-aspirin (NBS-1120) a dual nitric oxide and hydrogen sulfide releasing hybrid” (Bioorg Med Chem Lett, 2015)
# Activity calls are given as the source filed them. No cut-off for these calls is given here.
# Columns and labels:
# HT-29 [1] = assay: Cytotoxicity against human HT-29 cells assessed as growth inhibition after 24 hrs by MTT assay; type: functional, cell-based; details: HT-29, 24 h
# Summary of the method: (§1)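 Cells grown in RPMI 1640 with 10% FBS, penicillin/streptomycin, at 37°C and 5% CO2. Compounds came from 100 mM DMSO stocks, with final DMSO 1% in all media. Growth was read by colorimetric MTT kit after 24 h. IC50 came from dose-response curves. Mean ± SEM of three to five experiments, each in triplicate.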
# HCT-15 = assay: Cytotoxicity against human HCT15 cells assessed as growth inhibition after 24 hrs by MTT assay; type: functional, cell-based; details: HCT-15, 24 h; summary of the method: as §1
# HT-29 [2] = assay: Cytotoxicity against human HT-29 cells assessed as reduction in PCNA expression after 24 hrs by ELISA; type: functional, cell-based
# Summary of the method: (§2)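 HT-29 cells (1×10^6 cells/mL) exposed to a range of concentrations for 24 h. PCNA antigen was quantified by ELISA kit per the manufacturer's protocol and expressed as % of vehicle-treated cells. Mean ± SEM of 3 experiments run in duplicate; ANOVA with Tukey's test.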
# HT-29 [3] = assay: Cytotoxicity against human HT-29 cells assessed as reduction in PCNA expression at 10 nM after 24 hrs by ELISA relative to vehicle treated control; type: functional; parameters: scale not given: the % may be the effect or the level left; summary of the method: as §2
# HT-29 [4] = assay: Cytotoxicity against human HT-29 cells assessed as reduction in PCNA expression at 25 nM after 24 hrs by ELISA relative to vehicle treated control; type: functional; parameters: scale not given: the % may be the effect or the level left; summary of the method: as §2
# HT-29 [5] = assay: Cytotoxicity against human HT-29 cells assessed as reduction in PCNA expression at 50 nM after 24 hrs by ELISA relative to vehicle treated control; type: functional; parameters: scale not given: the % may be the effect or the level left; summary of the method: as §2
# HT-29 [6] = assay: Cytotoxicity against human HT-29 cells assessed as reduction in PCNA expression at 100 nM after 24 hrs by ELISA relative to vehicle treated control; type: functional; parameters: scale not given: the % may be the effect or the level left; summary of the method: as §2
# HT-29 [7] = assay: Induction of apoptosis in human HT-29 cells assessed as early apoptotic cells at 10 nM after 24 hrs using annexin-V staining by flow cytometry relative to control; type: functional
# Summary of the method: (§3)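 HT-29 cells (0.5×10^6 cells/mL) treated 24 h, washed, and resuspended in Annexin binding buffer (HEPES pH 7.4, NaCl, CaCl2). They were stained with Annexin V-FITC (final 0.5 µg/mL) and propidium iodide (final 20 µg/mL) for 5–15 min at room temperature in the dark, then analysed by flow cytometry for early apoptotic cells. Mean ± SEM of 3 experiments in duplicate.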
# HT-29 [8] = assay: Induction of apoptosis in human HT-29 cells assessed as early apoptotic cells at 25 nM after 24 hrs using annexin-V staining by flow cytometry relative to control; type: functional; summary of the method: as §3
# HT-29 [9] = assay: Induction of apoptosis in human HT-29 cells assessed as early apoptotic cells at 50 nM after 24 hrs using annexin-V staining by flow cytometry relative to control; type: functional; summary of the method: as §3
# HT-29 [10] = assay: Induction of apoptosis in human HT-29 cells assessed as early apoptotic cells at 100 nM after 24 hrs using annexin-V staining by flow cytometry relative to control; type: functional; summary of the method: as §3
# HT-29 [11] = assay: Cell cycle arrest in human HT-29 cells assessed as accumulation at G0/G1 phase at 50 nM after 24 hrs using propidium iodide by flow cytometry (reference value: 39.6%); type: functional
# Summary of the method: (§4)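 HT-29 cells (0.5×10^6) treated 24 h, then trypsinized, fixed in 70% ethanol (10 min, −20°C), held in PBS/1% FBS/0.5% NP-40 on ice 5 min, and stained with propidium iodide 40 µg/mL plus RNase IIA 200 µg/mL. Flow cytometry within 30 min, >10,000 events per subset. Phase percentages were taken from DNA-content histograms. Representative of two experiments agreeing within 10%.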
# HT-29 [12] = assay: Cell cycle arrest in human HT-29 cells assessed as accumulation at G0/G1 phase at 100 nM after 24 hrs using propidium iodide by flow cytometry (reference value: 39.6%); type: functional; summary of the method: as §4
# HT-29 [13] = assay: Cell cycle arrest in human HT-29 cells assessed as reduction in S phase at 50 nM after 24 hrs using propidium iodide by flow cytometry (reference value: 31.9%); type: functional; parameters: scale not given: the % may be the effect or the level left; summary of the method: as §4
# HT-29 [14] = assay: Cell cycle arrest in human HT-29 cells assessed as reduction in S phase at 100 nM after 24 hrs using propidium iodide by flow cytometry (reference value: 31.9%); type: functional; parameters: scale not given: the % may be the effect or the level left; summary of the method: as §4
# HT-29 [15] = assay: Cell cycle arrest in human HT-29 cells assessed as reduction in G2/M phase at 50 nM after 24 hrs using propidium iodide by flow cytometry (reference value: 28.5%); type: functional; parameters: scale not given: the % may be the effect or the level left; summary of the method: as §4
# HT-29 [16] = assay: Cell cycle arrest in human HT-29 cells assessed as reduction in G2/M phase at 100 nM after 24 hrs using propidium iodide by flow cytometry (reference value: 28.5%); type: functional; parameters: scale not given: the % may be the effect or the level left; summary of the method: as §4
# HT-29 [17] = assay: Induction of ROS generation in human HT-29 cells assessed as increase in intracellular peroxide level at 50 nM after 1 hr using DCFDA staining by flow cytometry relative to control; type: functional
# Summary of the method: (§5)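 Plate HT-29 cells at 0.3×10^6/well for 24 h, then treat 1 h. Trypsinize, wash in PBS, and incubate with DCFDA (10 µM) 30 min at 37°C in the dark. Read fluorescence by flow cytometry as fold over basal. Mean ± SEM of three independent experiments.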
# HT-29 [18] = assay: Induction of ROS generation in human HT-29 cells assessed as increase in intracellular superoxide anion level at 50 nM after 1 hr using DHE staining by flow cytometry relative to control
# HT-29 [19] = assay: Cytotoxicity against human HT-29 cells assessed as reduction in PCNA expression at 100 to 1000 nM after 24 hrs by ELISA relative to vehicle treated control; type: functional, cell-based; summary of the method: as §2
# HT-29 [20] = assay: Induction of apoptosis in human HT-29 cells assessed as early apoptotic cells at 100 to 1000 nM after 24 hrs using annexin-V staining by flow cytometry relative to control; type: functional, cell-based; summary of the method: as §3
# HT-29 [21] = assay: Induction of ROS generation in human HT-29 cells assessed as increase in intracellular peroxide level at 500 nM after 1 hr using DCFDA staining by flow cytometry relative to control; type: functional; summary of the method: as §5
# HT-29 [22] = assay: Induction of ROS generation in human HT-29 cells assessed as increase in intracellular superoxide anion level at 500 nM after 1 hr using DHE staining by flow cytometry relative to control; type: functional
# Summary of the method: (§6)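 HT-29 cells (0.3×10^6/well) plated for 24 h, then treated 1 h. They were trypsinized, PBS-washed, and loaded with dihydroethidium (5 µM) for 30 min at 37°C in the dark. Superoxide fluorescence was measured by flow cytometry relative to basal. Mean ± SEM of three independent experiments.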
# HT-29 [23] = assay: Cell cycle arrest in human HT-29 cells assessed as accumulation at G0/G1 phase at 1 to 2 times IC50 after 24 hrs using propidium iodide by flow cytometry; type: functional, cell-based; summary of the method: as §4
# HT-29 [24] = assay: Cell cycle arrest in human HT-29 cells assessed as accumulation at S phase at 1 to 2 times IC50 after 24 hrs using propidium iodide by flow cytometry; type: functional, cell-based; summary of the method: as §4
# HT-29 [25] = assay: Cell cycle arrest in human HT-29 cells assessed as accumulation at G2/M phase at 1 to 2 times IC50 after 24 hrs using propidium iodide by flow cytometry; type: functional, cell-based; details: in the assay text read “G0/G1 phase” for “G2/M phase”; summary of the method: as §4
# HT-29 [26] = assay: Cytotoxicity against human HT-29 cells assessed as reduction in PCNA expression at 50 to 500 nM after 24 hrs by ELISA relative to vehicle treated control; type: functional, cell-based; summary of the method: as §2
# HT-29 [27] = assay: Induction of apoptosis in human HT-29 cells assessed as early apoptotic cells at 50 to 500 nM after 24 hrs using annexin-V staining by flow cytometry relative to control; type: functional, cell-based; summary of the method: as §3
# HT-29 [28] = assay: Induction of ROS generation in human HT-29 cells assessed as increase in intracellular peroxide level at 250 nM after 1 hr using DCFDA staining by flow cytometry relative to control; type: functional; summary of the method: as §5
# HT-29 [29] = assay: Induction of ROS generation in human HT-29 cells assessed as increase in intracellular superoxide anion level at 250 nM after 1 hr using DHE staining by flow cytometry relative to control; type: functional; summary of the method: as §6
# HT-29 [30] = assay: Cell cycle arrest in human HT-29 cells assessed as accumulation at G0/G1 phase at 1 to 2 times IC50 after 24 hrs using propidium iodide by flow cytometry
smiles,measurement,setting,value
O=C(CCCO[N+](=O)[O-])Oc1ccc(Cl)cc1C(=O)Oc1ccc(-c2cc(=S)ss2)cc1,IC50,HT-29 [1],0.4 µM
same,IC50,HCT-15,0.17 µM
O=C(CCCO[N+](=O)[O-])Oc1ccccc1C(=O)Oc1ccc(-c2cc(=S)ss2)cc1,IC50,HCT-15,0.057 µM
same,Activity,HT-29 [2],Dose-dependent effect
same,Activity,HT-29 [3],80%
same,Activity,HT-29 [4],65%
same,Activity,HT-29 [5],48%
same,Activity,HT-29 [6],20%
same,Activity,HT-29 [7],15%
same,Activity,HT-29 [8],35%
same,Activity,HT-29 [9],65%
same,Activity,HT-29 [10],78%
same,Activity,HT-29 [11],53.6%
same,Activity,HT-29 [12],71.9%
same,Activity,HT-29 [13],26.1%
same,Activity,HT-29 [14],18.2%
same,Activity,HT-29 [15],20.3%
same,Activity,HT-29 [16],9.9%
same,fold change (FC),HT-29 [17],16
same,fold change (FC),HT-29 [18],18
O=C(CCCO[N+](=O)[O-])Oc1cccc(C(=O)Oc2ccc(-c3cc(=S)ss3)cc2)c1Cl,IC50,HT-29 [1],0.21 µM
same,IC50,HCT-15,0.14 µM
COc1ccc(OC(=O)CCCO[N+](=O)[O-])c(C(=O)Oc2ccc(-c3cc(=S)ss3)cc2)c1,IC50,HT-29 [1],0.2 µM
same,IC50,HCT-15,0.38 µM
O=C(CCCO[N+](=O)[O-])Oc1ccc(C(=O)Oc2ccc(-c3cc(=S)ss3)cc2)cc1,IC50,HT-29 [1],0.45 µM
same,IC50,HCT-15,0.38 µM
same,Activity,HT-29 [19],Active
same,Activity,HT-29 [20],Active
same,fold change (FC),HT-29 [21],11
same,fold change (FC),HT-29 [22],10
same,Activity,HT-29 [23],Active
same,Activity,HT-29 [24],Active
same,Activity,HT-29 [25],Active
O=C(CCCO[N+](=O)[O-])Oc1ccc(C(=O)Oc2ccc(-c3cc(=S)ss3)cc2)cc1Cl,IC50,HT-29 [1],0.06 µM
same,IC50,HCT-15,0.33 µM
COc1ccc(C(=O)Oc2ccc(-c3cc(=S)ss3)cc2)cc1OC(=O)CCCO[N+](=O)[O-],IC50,HT-29 [1],0.43 µM
same,IC50,HCT-15,0.33 µM
O=C(CCCO[N+](=O)[O-])Oc1cccc(C(=O)Oc2ccc(-c3cc(=S)ss3)cc2)c1,IC50,HT-29 [1],0.22 µM
same,IC50,HCT-15,0.11 µM
same,Activity,HT-29 [26],Active
same,Activity,HT-29 [27],Active
same,fold change (FC),HT-29 [28],15
same,fold change (FC),HT-29 [29],21
same,Activity,HT-29 [23],Active
same,Activity,HT-29 [24],Active
same,Activity,HT-29 [30],Active
COc1cc(C(=O)Oc2ccc(-c3cc(=S)ss3)cc2)ccc1OC(=O)CCCO[N+](=O)[O-],IC50,HT-29 [1],0.13 µM
same,IC50,HCT-15,0.22 µM
CC(=O)Oc1ccccc1C(=O)O [ASPIRIN],IC50,HT-29 [1],> 5000 µM
same,IC50,HCT-15,> 5000 µM
